Measured values published in ChEMBL document CHEMBL1649090, “Discovery of (7R)-14-cyclohexyl-7-{[2-(dimethylamino)ethyl](methyl) amino}-7,8-dihydro-6H-indolo[1,2-e][1,5]benzoxazocine-11-carboxylic acid (MK-3281), a potent and orally bioavailable finger-loop inhibitor of the hepatitis C virus NS5B polymerase” (J Med Chem, 2011).
Calls of active or inactive are those of the source. The calls are words filed in the database; no cut-off is given here.

Experiments:
Hepatitis C virus [1] = experiment: Antiviral activity against HCV1b infected in human Huh-7 cells assessed as inhibition of viral RNA replication after 96 hrs by ELISA assay in presence of 50% normal human serum; assay type: functional, organism-based, Hepacivirus hominis; details: genotype 1b, Huh-7, 96 h
[2] = Ratio of drug level in liver to plasma in Sprague-Dawley rat liver at 3 mg/kg, po after 6 hrs; assay type: ADME, organism-based; design: dose 3 mg/kg, route oral
Summary of the method: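 Sprague-Dawley rats (n = 3) received the compound as its TFA salt in DMSO/PEG400/water 20%/60%/20%, as a single iv dose of 3 mg/kg or a single oral dose of 3 mg/kg. Liver tissue and plasma concentrations were measured 6 h after the oral dose.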

Cytochrome P450 2D6 = Cytochrome P450 2D6 (Homo sapiens, UniProt P10635); experiment: Inhibition of CYP2D6 up to 50 uM; assay type: ADME
Sequence of Cytochrome P450 2D6 (P10635 whole entry): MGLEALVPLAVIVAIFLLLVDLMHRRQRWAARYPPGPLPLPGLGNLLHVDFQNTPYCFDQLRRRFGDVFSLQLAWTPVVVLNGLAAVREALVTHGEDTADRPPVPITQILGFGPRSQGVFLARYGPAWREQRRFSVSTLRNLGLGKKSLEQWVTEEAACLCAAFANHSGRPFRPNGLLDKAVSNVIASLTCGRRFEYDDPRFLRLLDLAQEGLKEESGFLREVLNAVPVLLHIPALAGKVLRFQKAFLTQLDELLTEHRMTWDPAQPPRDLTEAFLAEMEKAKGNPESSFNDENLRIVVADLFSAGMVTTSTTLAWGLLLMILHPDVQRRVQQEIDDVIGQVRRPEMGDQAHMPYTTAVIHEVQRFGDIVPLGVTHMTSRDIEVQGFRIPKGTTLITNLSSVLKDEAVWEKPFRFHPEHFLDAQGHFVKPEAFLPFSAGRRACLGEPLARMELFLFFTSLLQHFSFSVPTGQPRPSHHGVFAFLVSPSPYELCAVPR

[3] = Intrinsic clearance in dog liver microsomes assessed per mg of protein; assay type: ADME, Canis lupus familiaris, Microsome
[4] = target: Macrophage metalloelastase (Homo sapiens, UniProt P39900); experiment: Inhibition of MMP12
Sequence of Macrophage metalloelastase (P39900 whole entry): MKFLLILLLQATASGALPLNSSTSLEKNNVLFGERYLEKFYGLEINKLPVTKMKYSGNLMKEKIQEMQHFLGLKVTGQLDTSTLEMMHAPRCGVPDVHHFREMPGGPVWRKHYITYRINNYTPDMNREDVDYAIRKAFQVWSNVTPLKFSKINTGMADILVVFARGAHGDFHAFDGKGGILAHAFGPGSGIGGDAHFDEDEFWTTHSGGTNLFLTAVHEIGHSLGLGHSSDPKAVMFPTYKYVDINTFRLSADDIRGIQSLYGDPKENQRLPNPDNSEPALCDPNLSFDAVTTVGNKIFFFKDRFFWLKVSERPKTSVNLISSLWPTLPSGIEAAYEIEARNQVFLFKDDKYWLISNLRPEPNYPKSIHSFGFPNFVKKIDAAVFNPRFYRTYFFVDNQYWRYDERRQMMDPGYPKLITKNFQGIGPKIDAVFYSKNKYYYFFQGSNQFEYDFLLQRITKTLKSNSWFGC

[5] = Intrinsic clearance in rat liver microsomes assessed per mg of protein in presence of UDPGA; assay type: ADME, Microsome
[6] = Plasma protein binding in dog; assay type: ADME, cell-free, Canis lupus familiaris; details: read-out: PPB (converted)
[7] = Intrinsic clearance in dog liver microsomes assessed per mg of protein presence of UDPGA; assay type: ADME, Canis lupus familiaris, Microsome
Hepatitis C virus [8] = experiment: Antiviral activity against HCV3a; assay type: functional, organism-based, Hepacivirus hominis; details: genotype 3a
[9] = target: Protein kinase C alpha type (Homo sapiens, UniProt P17252); experiment: Inhibition of PKCalpha
[10] = Plasma protein binding in monkey; assay type: ADME, cell-free, Macaca mulatta; details: rhesus monkey, read-out: PPB (converted)
[11] = Plasma concentration in HCV1b infected humanized uPA+/+-SCID mouse at 50 mg/kg, ip bid for 4 days measured 12 hrs after last post dose; assay type: ADME, organism-based; design: dose 50 mg/kg, route intraperitoneal
Summary of the method: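 Three humanized uPA+/+-SCID mice infected with genotype 1b HCV received 10 or 50 mg/kg ip twice daily for 4 days, in PEG400/water 30%/70%. Trough plasma concentration was taken 12 h after the last dose.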

[12] = Plasma protein binding in rat; assay type: ADME, cell-free; details: read-out: PPB (converted)
[13] = Clearance in dog at 1 mg/kg, iv and 2 mg/kg, po; assay type: ADME, organism-based, Canis lupus familiaris; details: in vivo
Summary of the method: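 Single-dose PK of the bis-HCl salt, n = 3 per species (dog po n = 2). Intravenous doses: rat 3, dog 1, rhesus 2 mg/kg, in DMSO/PEG400/water 20%/60%/20%. Oral doses: rat 3, dog 2, rhesus 4 mg/kg, in PEG400 for rat and dog and PEG400/water 70%/30% for rhesus.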

[14] = target: T1, DNA polymerase alpha catalytic subunit (Homo sapiens) (UniProt P09884); experiment: Inhibition of human DNA polymerase alpha up to 50 uM
T1 sequence (whole entry): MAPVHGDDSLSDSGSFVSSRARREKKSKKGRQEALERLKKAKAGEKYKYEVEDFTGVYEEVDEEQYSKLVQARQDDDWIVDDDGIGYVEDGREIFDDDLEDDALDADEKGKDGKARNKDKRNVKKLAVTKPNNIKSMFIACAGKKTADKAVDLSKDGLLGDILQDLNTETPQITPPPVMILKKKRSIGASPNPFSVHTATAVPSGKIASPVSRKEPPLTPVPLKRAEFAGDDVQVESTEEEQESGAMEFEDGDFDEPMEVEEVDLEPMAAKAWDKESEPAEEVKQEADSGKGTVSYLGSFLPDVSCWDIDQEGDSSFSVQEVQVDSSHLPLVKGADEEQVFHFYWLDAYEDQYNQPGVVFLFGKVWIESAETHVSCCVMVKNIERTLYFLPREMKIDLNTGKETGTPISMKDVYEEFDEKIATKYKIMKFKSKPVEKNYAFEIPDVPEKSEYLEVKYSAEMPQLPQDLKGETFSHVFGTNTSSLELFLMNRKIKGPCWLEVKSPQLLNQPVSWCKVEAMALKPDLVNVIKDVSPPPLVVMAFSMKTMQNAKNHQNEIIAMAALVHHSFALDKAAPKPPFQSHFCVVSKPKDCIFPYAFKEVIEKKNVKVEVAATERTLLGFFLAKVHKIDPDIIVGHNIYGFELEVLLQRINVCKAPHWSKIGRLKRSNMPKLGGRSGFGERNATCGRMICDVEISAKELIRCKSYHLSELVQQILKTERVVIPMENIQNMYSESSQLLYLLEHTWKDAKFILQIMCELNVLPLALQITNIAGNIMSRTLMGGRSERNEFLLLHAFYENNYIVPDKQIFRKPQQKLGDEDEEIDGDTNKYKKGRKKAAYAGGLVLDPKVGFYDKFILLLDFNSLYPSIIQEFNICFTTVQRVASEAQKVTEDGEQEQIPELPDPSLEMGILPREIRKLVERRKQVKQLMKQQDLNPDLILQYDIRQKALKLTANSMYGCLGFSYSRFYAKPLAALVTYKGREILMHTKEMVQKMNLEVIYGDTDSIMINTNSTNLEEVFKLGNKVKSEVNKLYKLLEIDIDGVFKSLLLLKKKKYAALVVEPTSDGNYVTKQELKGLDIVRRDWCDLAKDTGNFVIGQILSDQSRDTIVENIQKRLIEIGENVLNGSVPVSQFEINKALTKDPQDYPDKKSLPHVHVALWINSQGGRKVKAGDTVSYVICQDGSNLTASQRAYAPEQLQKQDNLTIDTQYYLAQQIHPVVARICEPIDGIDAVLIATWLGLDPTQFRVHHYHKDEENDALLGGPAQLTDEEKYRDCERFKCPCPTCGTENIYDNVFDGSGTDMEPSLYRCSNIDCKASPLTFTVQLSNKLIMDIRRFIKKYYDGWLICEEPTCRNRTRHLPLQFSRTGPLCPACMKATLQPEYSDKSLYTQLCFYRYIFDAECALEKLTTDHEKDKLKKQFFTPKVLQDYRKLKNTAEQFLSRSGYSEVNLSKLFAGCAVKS

[15] = target: T2, Nuclear receptor subfamily 1 group I member 2 (Homo sapiens, UniProt O75469); experiment: Inhibition of PXR activation up to 50 uM
T2 sequence (O75469 whole entry): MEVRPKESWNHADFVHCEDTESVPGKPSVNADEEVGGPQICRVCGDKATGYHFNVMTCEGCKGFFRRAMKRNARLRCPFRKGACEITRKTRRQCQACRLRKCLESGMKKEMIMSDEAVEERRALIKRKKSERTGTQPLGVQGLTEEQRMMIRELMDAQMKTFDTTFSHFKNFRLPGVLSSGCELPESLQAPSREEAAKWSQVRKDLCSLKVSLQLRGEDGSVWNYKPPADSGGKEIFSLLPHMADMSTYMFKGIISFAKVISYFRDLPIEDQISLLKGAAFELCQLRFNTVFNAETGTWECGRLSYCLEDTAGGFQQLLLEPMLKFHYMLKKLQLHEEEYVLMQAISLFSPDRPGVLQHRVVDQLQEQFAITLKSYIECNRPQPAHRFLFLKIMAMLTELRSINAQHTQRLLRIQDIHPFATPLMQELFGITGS

Hepatitis C virus [16] = experiment: Antiviral activity against HCV1b BK; assay type: functional, organism-based, Hepacivirus hominis; details: genotype 1b BK
Hepatitis C virus [17] = experiment: Antiviral activity against HCV2b; assay type: functional, organism-based, Hepacivirus hominis; details: genotype 2b

With `CN(C)CCN(C)[C@H]1COc2ccccc2-c2c(C3CCCCC3)c3ccc(C(=O)O)cc3n2C1` [MK-3281] the EC50 (Hepatitis C virus [1]) was 110 nM, the Kp at 6 h [2] was 5 and the “inhibition (INH)” value (Cytochrome P450 2D6) was “Not Active”. For the same compound, the microsomal CLint [3] was 3 µL/min/mg, the IC50 [4] was 8300 nM and the microsomal CLint [5] was under 4 µL/min/mg. The fraction unbound [6] was 0.027, the microsomal CLint [7] was under 4 µL/min/mg and the EC50 (Hepatitis C virus [8]) was 37 nM. The IC50 [9] was 59000 nM, the fraction unbound [10] was 0.074 and the concentration at 12 h [11] was 2600 nM. For the same compound, the fraction unbound [12] was 0.03, the clearance [13] was 7 mL/min/kg and the inhibition [14] was “inactive”. For the same compound, the “inhibition (INH)” value [15] was “Not Active”, the EC50 (Hepatitis C virus [16]) was 9 nM and the EC50 (Hepatitis C virus [17]) was 1830 nM.
